According to the EternaBench riboswitch data:

System: MS2 coat protein
Assay: apparent Kd, MS2 coat protein; higher = weaker binding; RNA-MaP array; FMN 200 µM where present
How it was run: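 In 100 mM Tris-HCl pH 7.5, 80 mM KCl, 4 mM MgCl2, BSA, DTT, yeast tRNA and Tween-20, SNAP-549-labelled MS2 coat protein was titrated from 0.7 or 1.5 nM, doubling to 3 µM, over designs transcribed by stalled E. coli RNA polymerase on Illumina sequencing-chip clusters. This was done first without ligand, then with ligand held constant. After green signal was normalised to red-channel RNA signal and control-cluster median Fmax, the apparent Kd was taken as the median of filtered per-cluster binding-curve fits.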

[1] = designed as: OFF switch for flavin mononucleotide, no ligand
[2] = ligand present: flavin mononucleotide, designed as: OFF switch for flavin mononucleotide
[3] = designed as: ON switch for flavin mononucleotide, no ligand
[4] = ligand present: flavin mononucleotide, designed as: ON switch for flavin mononucleotide

Row | Sequence | apparent Kd [1] | apparent Kd [2] | apparent Kd [3] | apparent Kd [4]
1 | ACGGCUGUCAGAGGAUAUGGUUACAUGAGGAUCACCCAUGUCAAGGGUCUAAUUAAGUAUAACUACUAGAAGGCUGAUGGCCUA | 263 nM | 144 nM | – | –
2 | UAGAAGUCAGGAUAUGCAUGGCGGGACUUGCGUCGUGGCGUGCAGAAGGGACAUGAGGAUCACCCAUGUGGAGG | 152 nM | 219 nM | – | –
3 | AGAAACUACGAGAAGGACAUGUGGUCCAAAAGAAACAUGAGGAUCACCCAUGUAGGAUAUCGUAGUUUCAGGAUCGUGAGAUCA | 280 nM | 56.8 nM | – | –
4 | UGGUGAAGUGUAGGAUAUGGAGGUGGGUUUUGGCCAGAAGGACAUGAGGAUCACCCAUGUGGUAGAGGGUUGGUGGUGGCUCGU | 23.9 nM | 21.4 nM | – | –
5 | ACAUGAGGAUCACCCAUGUUCACAUAGGAUAUUGAUUAUAUUGGUUUUAGAAUAGUAAUUAACCUCAAGAAGGAUGCCAGAUCU | – | – | 13.7 nM | 10.1 nM
6 | GCAGCGUCUGCAGGAUAUCAGCACGUGUAGUGCUGAGAAGGGCACAUGAGGAUCACCCAUGUGAUCAAUUAAUAGACAUGCUGC | 6.98 nM | 15.5 nM | – | –
7 | GCUAGUAUUGCAGGAUAUUGUGAAUAAUUAUUUCAAGAAGGGCAUUACAUGAGGAUCACCCAUGUCAUCCUUUUGAAUACUAGC | 5.67 nM | 7.63 nM | – | –
8 | GUGCUUGUCGAAGGAUAUGGUUACAUGAGGAUCACCCAUGUUAUGCUUGGAAAAUUGUUUAGUUUCCAGAAGGUCGAUUAGUUG | 19.7 nM | 17.7 nM | – | –
9 | GUAGCAUACCGAGGAUAUUCAUACAGGAAACAGACAUGAGGAUCACCCAUGUGGCGAAAGCCUUGGGAGAAGGCGGAAUGCUAC | – | – | 146 nM | 22.7 nM
10 | UUCAUGUGAGGAUAUGCGGCGUCAGGUGGGCCUGUCGCUGAGCAGAAGGCACAUGAGGAUCACCCAUGUGCUCC | 31.7 nM | 62.5 nM | – | –
11 | AGGAGGUCAGGAUAUGCAUGGCGGGACUUGCGUCGUGGCGUGCAGAAGGGACAUGAGGAUCACCCAUGUGGAGU | 113 nM | 139 nM | – | –
12 | GCGUUCUUGUAGAAGGUACCUUCAACAUAUUAUAAACGCUAGACACAUGAGGAUCACCCAUGUUGUAAGGAUAUACAUGAACGC | – | – | 16.7 nM | 13.5 nM
13 | ACAAAUGGAGGAUAUACAUGAGGAUCACCCAUGUAUAUCCUACAUAUGUGAUAAAAAUGUAGAAGGCCAUUUGA | 11.6 nM | 10.8 nM | – | –
14 | CAUUAAUUCAUUAUAGUAAUUUUACAGGAUAUGUAACAUGAGGAUCACCCAUGUAUUCUAGGUUAACAGAAGGGUAUUACUUGU | 28.9 nM | 20.7 nM | – | –
15 | CAAAGGUGAGGAUAUACAUAACUAUGACGAAAGUCAUAAACACAUGAGGAUCACCCAUGUAGAAGGCACCACAA | 26.3 nM | 37.9 nM | – | –
16 | UUGGACGUCGUAGGAUAUGUAGGAUAUUCCUACAUGAGGAUCACCCAUGUUGACAUGGAAGAAGGACAGAAGAACGAUGUCCAU | – | – | 161 nM | 4.92 nM
17 | AGUAAGAUGCAGAAGGUGUCAGCGAGAGCUGCACAUGAGGAUCACCCAUGUUGUCGGUGACGACACAAGGAUAUGCAUCUUACA | – | – | 31.4 nM | 12.8 nM
18 | GUCGGAAACGACAAACGUAGCAUACGAGAAGGCUGAUCCGCGACAUGAGGAUCACCCAUGUAGUUAGAGGAUAUUGGAUGCUAC | – | – | 81.7 nM | 17.3 nM
19 | AGCUGGUGACAGCAUCCAUCAUGACAUGAGGAUCACCCAUGUAGAAGGCUGUACGGUUACCGUACAGAGGAUAUACAAUGAUGG | 7.73 nM | 8.21 nM | – | –
20 | GUUCGGGCAGGAUAUACAUGAGGAUCACCCAUGUGUGUCCAUACGCGUGAGUCCUCGUGUAGAAGGGUUUGGGC | 23.2 nM | 17.4 nM | – | –
21 | CGCCUCAGUUCAGGAUAUGUAUGGGUCUAACGAACAGAAGGGAACAUGAGGAUCACCCAUGUAAAUAGGGCCAAAGGCUUGAUA | 35.8 nM | 208 nM | – | –

Row | Sequence | apparent Kd [1] | apparent Kd [2] | apparent Kd [3] | apparent Kd [4]
22 | CCAACCGUAGGAUAUUCCAAGUCCGACAUGAGGAUCACCCAUGUGUUUCUCUGCGAUUUAGGAGAAGGGCGGUUGG | 349 nM | 474 nM | – | –
23 | UAGUAUAAGGGCAUUAAACAUGAGGAUCACCCAUGUACGUUAGAGGAUAUGCAUUACAGUUGAGAGUAGAAGGUUAGAGAAGGG | 44.4 nM | 45.3 nM | – | –
24 | GUCAGCUCGUGAGGAUAUACAUCACUGCUUCGGCAGUGUAUUAAGAGUACAUGAGGAUCACCCAUGUAGAAGGCACGAGCUGAU | 17.3 nM | 19.6 nM | – | –
25 | UUUUUGUGAGGAUAUCAGUAGUAAAAAAAUAAAAUUACUACUGAGAAGGCACAUGAGGAUCACCCAUGUUUUUC | 38.2 nM | 117 nM | – | –
26 | GGUUGGCGAGGAUAUACAUGAGGAUCACCCAUGUGAGAGAAAAAAGUGAGAACGAAAAGUAGAAGGCGCUGACG | 43.5 nM | 176 nM | – | –
27 | AAUCUAAUCCUUAAACAUGAGGAUCACCCAUGUAUUGGCAAGUAGGAUAUCGAUAAAUAUUUCAACGAGAAGGACUAUACAAAA | 21.7 nM | 31.7 nM | – | –
28 | UCGGCGCGAGGAUAUGCGGCUCCUGCUUCGGGCCGGAGCGUACAUGAGGAUCACCCAUGUAGAAGGCGCGCCGC | 12 nM | 13.9 nM | – | –
29 | AGAUCUCAAUAAGAUCCAAUACGAACAUGAGGAUCACCCAUGUAGGAUAUGCUAGAAGUAGAGUAGCAGAAGGACAAUUACCUU | 19.9 nM | 19.7 nM | – | –
30 | AUAGUGCCCGAGAAGGACGUACCACAUGUUGAUCACCGAUAUAAGGAACGUAGGAUAUUGGACAUGAGGAUCACCCAUGUGGAU | – | – | 87.5 nM | 162 nM
31 | GUAGUUUAUGUAGGAUAUGCGAGGCGAGCCUAAGCAGAAGGACAUGAGGAUCACCCAUGUAUUGCGGUCUGCGUUCAGAUCGCU | 33.2 nM | 133 nM | – | –
32 | AUGCCUUAUGUAGGAUAUGCAUAGAGUUGCUAUGCAGAAGGACAUGAGGAUCACCCAUGUAUGUAUACCUUACAAAUCUAGCAU | 38.6 nM | 230 nM | – | –
33 | UUGUAGGAGACAGGAUAUGUACGGAAGGUUCACGUACAUGAGGAUCACCCAUGUCCAGACUUCAGACAGAAGGGUCACCAGGUG | – | – | 113 nM | 17.2 nM
34 | GGACCUCCUGAGGAUAUUGUAUCACCUGAUUGAUAAGAAGGCAGAACAUGAGGAUCACCCAUGUGGGUACUCGG | 168 nM | 145 nM | – | –
35 | AUUCCUCCUGUGAGGAUAUGCGUUUCGCACUCGUCGCAGAAGGCACAUGAGGAUCACCCAUGUGAGUUACCAAA | 14.8 nM | 20 nM | – | –
36 | AUUGUAUAGGAAGGAUAUAGAAUAUUAUUUUAACAUGAGGAUCACCCAUGUAACCUUAUGUGUAGCUAGAAGGUCCAUUUGUUA | 248 nM | 302 nM | – | –
37 | UGUGAGUUGAUGUUAGAUAGGAGAACAUGAGGAUCACCCAUGUAGGAUAUUCAAAGACGAAGAUAGAAGAAGGACAUAGGUAUC | 24.8 nM | 66.2 nM | – | –
38 | AAAUUAAGAUGAGGAUAUUGACAUGAGGAUCACCCAUGUAUUUGGGAAUGUUUACUGAAUUCUUACAAGAAGGUAUACGAACUU | 206 nM | 134 nM | – | –
39 | GUAUAUAUGUGGUACAUGAGGAUCACCCAUGUGUCUUUACAUGAGGAUAUGGAUUCUAAUUGGAUCCAGAAGGCAUGUAUAUAC | – | – | 33 nM | 23.7 nM
40 | AGCUGUGGCCGAGGAUAUCUGAAAACUCAAACCGAAAUAUAAUCGGACAUGAGGAUCACCCAUGUAGAGAAGGCGGUCUCAGCA | 53 nM | 117 nM | – | –
41 | UAAUAUUUAUGAUAUUAUGACAGUAGAAGGCUAUACAUGUUGAUACAUGAGGAUCACCCAUGUAUAGAGGAUAUAUACAUAUAU | 681 nM | 315 nM | – | –
